Experimental data pooled from the literature.
Compare with care: the assays were run in different laboratories.
Cell line: MCF7
Read-out: cell growth or viability

| SMILES | method | concentration | time | endpoint | result |
| --- | --- | --- | --- | --- | --- |
| O=C(Nc1cccc(-c2cn(Cc3ccc(Cl)cc3)nn2)c1)Nc1ccccc1Br | CCK-8 | 50 µM | 48 h | viability | 89.5% |
| COc1ccc(NC(=O)Nc2ccc(-c3cn(Cc4ccc(Cl)cc4)nn3)cc2)cc1 | CCK-8 | 50 µM | 48 h | viability | 95.1% |
| NCCC(=O)Nc1ccccc1/N=c1\cc(-c2ccc3nc(N)oc3c2)oc2ccccc12 | CCK-8 | 1 µM |  | inhibition | 46% |
| COc1ccc(NC(=O)NCc2cn(Cc3ccc(Br)cc3)nn2)cc1 | CCK-8 | 50 µM | 48 h | viability | 87.8% |
| CCNc1nc2ccc(-c3c/c(=N\c4ccccc4NC(=O)CCN)c4ccccc4o3)cc2o1 | CCK-8 | 1 µM |  | inhibition | 3.78% |
| O=C(Nc1ccc(Cl)cc1)Nc1ccc(-c2cn(Cc3ccc(Br)cc3)nn2)cc1 | CCK-8 | 50 µM | 48 h | viability | 93.7% |
| COc1ccc(NC(=O)NCc2cn(Cc3ccc(C)cc3)nn2)cc1 | CCK-8 | 50 µM | 72 h | viability | 101% |
| O=c1[nH]cc(F)c(=O)[nH]1 | MTT | 100 µM | 48 h | cell death | 71.2% |
| O=C(Nc1ccc(Cl)cc1)Nc1ccc(-c2cn(Cc3cccc(Cl)c3)nn2)cc1 | CCK-8 | 50 µM | 48 h | viability | 91.8% |
| NCCC(=O)Nc1ccccc1/N=c1\cc(-c2ccc3nc(N)oc3c2)oc2ccc(O)cc12 | CCK-8 | 1 µM |  | inhibition | 12.1% |
| CCc1nc(C(N)=O)c(Nc2ccc(N3CCC(N4CCN(C)CC4)CC3)c(OC)c2)nc1NC1CCOCC1 |  |  | 72 h | GI50 | 406 nM |
| COc1ccc2/c(=N/c3ccccc3NC(=O)N3CCOCC3)cc(-c3ccc4c(c3)OCCO4)oc2c1 | CCK-8 | 1 µM |  | inhibition | 7.65% |
| COc1ccc(NC(=O)Nc2cccc(-c3cn(Cc4ccc(Cl)cc4)nn3)c2)cc1 | CCK-8 | 50 µM | 72 h | viability | 104% |
| CC(C)C[C@@H](NC(=O)[C@H](C)NC(=O)CNC(=O)[C@@H](NC=O)C(C)C)C(=O)N[C@@H](C)C(=O)N[C@@H](C(=O)N[C@H](C(=O)N[C@@H](C(=O)N[C@@H](Cc1c[nH]c2ccccc12)C(=O)N[C@H](CC(C)C)C(=O)N[C@@H](Cc1c[nH]c2ccccc12)C(=O)N[C@H](CC(C)C)C(=O)N[C@@H](Cc1c[nH]c2ccccc12)C(=O)N[C@@H](C(=O)N[C@@H](Cc1c[nH]c2ccccc12)C(=O)NCCO)C(C)C)[C@H](C)O)C(C)C)C(C)C | SRB |  | 48 h | GI50 | 397 nM |
| O=C(Nc1ccc(-c2cn(Cc3ccc(Cl)cc3)nn2)cc1)Nc1ccccc1Br | CCK-8 | 50 µM | 48 h | viability | 99.3% |
| CCOc1ccc(C(=O)CC(SCc2ccc(Cl)cc2)C(=O)OC)cc1 (stereo not drawn) | MTT |  | 48 h | EC50 | 40000 nM |
| NCC(=O)Nc1ccccc1/N=c1\cc(-c2ccc3c(c2)OCO3)oc2c([N+](=O)[O-])cccc12 | CCK-8 | 1 µM |  | inhibition | 11.7% |
| O=C(NCc1cn(Cc2cccc(Cl)c2)nn1)Nc1ccc(Cl)cc1 | CCK-8 | 50 µM | 72 h | viability | 87.2% |
| Nc1ccccc1/N=c1\cc(-c2ccc3c(c2)OCO3)oc2ccccc12 | CCK-8 | 1 µM |  | inhibition | 7.65% |
| COc1ccc(NC(=O)Nc2ccc(-c3cn(Cc4cccc(Cl)c4)nn3)cc2)cc1 | CCK-8 | 50 µM | 72 h | viability | 98.2% |
| CN(C)CCNC(=O)c1ccc(-c2nc3ccc4[nH]ncc4c3c3c2CCCCC3)cc1 |  |  | 72 h | GI50 | 3320 nM |
| COc1ccc(NC(=O)Nc2cccc(-c3cn(Cc4ccc(C)cc4)nn3)c2)cc1 | CCK-8 | 50 µM | 72 h | viability | 104% |
| O=C(NN=Cc1ccc(O)cc1)c1nc2ccccc2s1 | MTT | 100 µM | 48 h | cell death | 38.1% |
| NCCC(=O)Nc1ccccc1/N=c1\cc(-c2ccc3nc(N)oc3c2)oc2cc(O)ccc12 | CCK-8 | 1 µM |  | inhibition | 9.96% |
